Assay results reported in ChEMBL document CHEMBL1122142, “Synthesis and antiinflammatory activity of hexahydrothiopyrano[4,3-c]pyrazoles and related analogues” (J Med Chem, 1982).

Legend:
[1] = tested on: Cavia porcellus; test: The compound was evaluated for the delayed hypersensitivity skin reaction (DHSR) activity after subcutaneous administration; 0/0
[2] = tested on: Mus musculus; test: The compound was evaluated for the mouse active Arthus (MAA) reaction activity for an ip dose of 150 mg/kg in mouse; assay type: functional; details: route intraperitoneal
Outline: (§1)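 CD-1 mice were sensitized ip with a 1:1 Freund's complete adjuvant emulsion containing BSA in saline, 5 weeks before challenge. Compound was suspended in 1% Na CMC in pyrogen-free saline and given as one ip or oral dose 1 h before skin challenge with BSA. Screening doses were 150 mg/kg ip and 300 mg/kg po, with some at 75 or 50 mg/kg ip. Lesions were excised 3.5 h after challenge and weighed against controls.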

[3] = species: Mus musculus; test: The compound was evaluated for the mouse active Arthus (MAA) reaction activity expressed as inhibitory dose.; assay type: functional; details: read-out: ID50 (the source's name)
Outline: as §1

[4] = Acute toxicity as LD50 value was determined in mice administered intraperitoneally; assay type: organism-based; details: mouse, in vivo, ip
[5] = tested on: Cavia porcellus; test: Tested in delayed hypersensitivity skin reaction (DHSR) after subcutaneous administration, activity reported as percent inhibition of erythema/induration of lesion; 14/42; assay type: functional
[6] = Therapeutic ratio was determined for intraperitoneal administration; assay type: ADME; details: ip; read-out: TR
[7] = tested on: Mus musculus; test: Mouse active Arthus (MAA) reaction activity was determined for an ip dose of 150 mg/kg in mouse; assay type: functional; details: route intraperitoneal
[8] = Acute toxicity as LD50 value was determined in mice administered orally; assay type: organism-based; details: mouse, in vivo, po
[9] = Therapeutic ratio was determined for peroral administration; details: po; read-out: TR
[10] = tested on: Mus musculus; test: The compound was evaluated for the mouse active Arthus (MAA) reaction activity expressed as inhibitory dose after oral administration; assay type: functional; details: read-out: ID50 (the source's name)
Outline: as §1

[11] = tested on: Mus musculus; test: Inhibition of Mouse active Arthus (MAA) reaction activity was determined for peroral dose of 300 mg/kg in mouse; 41-60%; assay type: functional; details: route oral
[12] = tested on: Cavia porcellus; test: Tested in delayed hypersensitivity skin reaction (DHSR) after subcutaneous administration, activity reported as percent inhibition of erythema/induration of lesion; 24/41; assay type: functional
Outline: (§2)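 Male Hartley guinea pigs were sensitized with Mycobacterium tuberculosis in Freund's incomplete adjuvant, injected into each hind footpad and subcutaneously at the neck. After 3 weeks, 1.2 μg PPD was given intradermally. Compound in sesame oil was given sc, 3 animals per group, 30 min before and 5 h after PPD; screening dose 50 mg/kg.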

[13] = tested on: Mus musculus; test: The compound was evaluated for the mouse active Arthus (MAA) reaction activity expressed as inhibitory dose after ip administration; assay type: functional; details: read-out: ID50 (the source's name)
Outline: as §1

[14] = tested on: Cavia porcellus; test: Tested in delayed hypersensitivity skin reaction (DHSR) after subcutaneous administration, activity reported as percent inhibition of erythema/induration of lesion; 7/6; assay type: functional
Outline: as §2

[15] = tested on: Mus musculus; test: The compound was evaluated for the mouse active Arthus (MAA) reaction activity for peroral dose of 300 mg/kg in mouse; 31-40%; assay type: functional; details: route oral
Outline: as §1

[16] = tested on: Mus musculus; test: Inhibition of Mouse Active Arthus reaction following 150 mg/Kg i.p.; 41-60% inhibition.; assay type: functional; details: Mus musculus, ip
[17] = tested on: Cavia porcellus; test: Tested in delayed hypersensitivity skin reaction (DHSR) after subcutaneous administration, activity reported as percent inhibition of erythema/induration of lesion; 16/52; assay type: functional
[18] = tested on: Mus musculus; test: Inhibition of Mouse active Arthus (MAA) reaction activity was determined for peroral dose of 300 mg/kg in mouse; 31-40%; assay type: functional; details: route oral
[19] = tested on: Cavia porcellus; test: Tested in delayed hypersensitivity skin reaction (DHSR) after subcutaneous administration, activity reported as percent inhibition of erythema/induration of lesion; 9/32; assay type: functional
Outline: as §2

[20] = tested on: Mus musculus; test: The compound was evaluated for the mouse active Arthus (MAA) reaction activity for an ip screening dose of 50 mg/kg; assay type: functional; details: route intraperitoneal
Outline: as §1

[21] = tested on: Cavia porcellus; test: Tested in delayed hypersensitivity skin reaction (DHSR) after subcutaneous administration, activity reported as percent inhibition of erythema/induration of lesion; 15/0; assay type: functional
[22] = tested on: Mus musculus; test: Inhibition of Mouse active Arthus (MAA) reaction activity was determined for peroral dose of 300 mg/kg in mouse; assay type: functional; details: route oral
[23] = tested on: Cavia porcellus; test: Tested in delayed hypersensitivity skin reaction (DHSR) after subcutaneous administration, activity reported as percent inhibition of erythema/induration of lesion; 12/45; assay type: functional
[24] = tested on: Cavia porcellus; test: Tested in delayed hypersensitivity skin reaction (DHSR) after subcutaneous administration, activity reported as percent inhibition of erythema/induration of lesion; 4/6; assay type: functional
Outline: as §2

[25] = tested on: Mus musculus; test: Inhibition of Mouse active Arthus (MAA) reaction activity was determined for an ip dose of 150 mg/kg in mouse; 21-30%; assay type: functional; details: route intraperitoneal
[26] = tested on: Cavia porcellus; test: Tested in delayed hypersensitivity skin reaction (DHSR) after subcutaneous administration, activity reported as percent inhibition of erythema/induration of lesion; 15/42; assay type: functional
[27] = tested on: Mus musculus; test: The compound was evaluated for the mouse active Arthus (MAA) reaction activity for an ip dose of 150 mg/kg in mouse; 31-40%; assay type: functional; details: route intraperitoneal
Outline: as §1

[28] = tested on: Cavia porcellus; test: Tested in delayed hypersensitivity skin reaction (DHSR) after subcutaneous administration, activity reported as percent inhibition of erythema/induration of lesion; 14/11; assay type: functional
[29] = tested on: Cavia porcellus; test: Tested in delayed hypersensitivity skin reaction (DHSR) after subcutaneous administration, activity reported as percent inhibition of erythema/induration of lesion; 0/8; assay type: functional
[30] = tested on: Rattus norvegicus; test: Carrageenan-induced edema was determined after intraperitoneal administration; details: ip, read-out: ID50 (the source's name)
[31] = tested on: Rattus norvegicus; test: Adjuvant-induced arthritis was determined for a dose of 75 mg/kg oral administration
[32] = tested on: Rattus norvegicus; test: Carrageenan-induced edema was determined after oral administration of a dose of; details: read-out: ID50 (the source's name)
[33] = The acute toxicity as LD50 value was determined in mice for intraperitoneally administration; assay type: organism-based; details: mouse, in vivo, ip
[34] = tested on: Mus musculus; test: Mouse active Arthus (MAA) reaction activity was determined for an oral dose of 300 mg/kg administration in mouse; 21-30%; assay type: functional
[35] = tested on: Rattus norvegicus; test: Adjuvant-induced arthritis was determined for a dose of 150 mg/kg administered orally; details: po
[36] = tested on: Rattus norvegicus; test: Adjuvant-induced arthritis was determined for a dose of 75 mg/kg intraperitoneal administration; details: ip
[37] = tested on: Rattus norvegicus; test: Adjuvant-induced arthritis was determined for a dose of 150 mg/kg administered intraperitoneally; details: ip
[38] = tested on: Cavia porcellus; test: Delayed hypersensitivity skin reaction (DHSR) activity was determined after a dose of 50 mg/kg; 6/15
[39] = tested on: Cavia porcellus; test: The compound was evaluated for the delayed hypersensitivity skin reaction (DHSR) activity after subcutaneous administration; 23/37
[40] = tested on: Cavia porcellus; test: Tested in delayed hypersensitivity skin reaction (DHSR) after subcutaneous administration, activity reported as percent inhibition of erythema/induration of lesion; 24/32; assay type: functional
Outline: as §2

CN1CCN(CCCN2N=C3/C(=C/c4ccc([S+](C)[O-])cc4)COCC3C2c2ccc([S+](C)[O-])cc2)CC1.O=C(O)/C=C\C(=O)O (stereo unspecified)
Activity [1]: 0
inhibition in vivo at 150 mg/kg [2]: < 20%

Cc1ccccc1/C=C1\CS(=O)(=O)CC2C1=NN(CCCN1CCN(C)CC1)C2c1ccccc1C.O=C(O)/C=C\C(=O)O (stereo unspecified)
ED50 [3]: < 37.5 mg/kg
LD50 [4]: 130 mg/kg
Activity [5]: 14
selectivity ratio [6]: < 3.5
inhibition in vivo at 150 mg/kg [7]: > 60%

Cc1ccccc1/C=C1\CSCC2C1=NN(CCCN1CCN(C)CC1)C2c1ccccc1C.O=C(O)/C=C\C(=O)O (stereo unspecified)
LD50 [8]: > 1200 mg/kg
LD50 [4]: 170 mg/kg
selectivity ratio [9]: > 5.3
ED50 [10]: 225 mg/kg
selectivity ratio [6]: 5.7
inhibition in vivo at 300 mg/kg [11]: 41%
Activity [12]: 24
inhibition in vivo at 150 mg/kg [7]: > 60%
ED50 [13]: 30 mg/kg

CN1CCN(CCCN2N=C3/C(=C/c4ccccc4)CS(=O)(=O)CC3C2c2ccccc2)CC1.O=C(O)/C=C\C(=O)O (stereo unspecified)
Activity [14]: 7
inhibition in vivo at 300 mg/kg [15]: 31%
inhibition in vivo at 150 mg/kg [2]: > 60%

Cc1ccc(/C=C2\CSCC3C2=NN(CCCN2CCN(C)CC2)C3c2ccc(C)cc2)cc1.O=C(O)/C=C\C(=O)O (stereo unspecified)
inhibition in vivo at 150 mg/kg [16]: 41%
Activity [17]: 16
inhibition in vivo at 300 mg/kg [18]: 31%
ED50 [13]: 58 mg/kg

CN1CCN(CCCN2N=C3/C(=C/c4ccccc4)COCC3C2c2ccccc2)CC1.O=C(O)/C=C\C(=O)O (stereo unspecified)
Activity [19]: 9
inhibition in vivo at 50 mg/kg [20]: > 60%

CC(C)(C)c1ccc(/C=C2\CS(=O)(=O)CC3C2=NN(CC2CC2)C3c2ccc(C(C)(C)C)cc2)cc1 (stereo unspecified)
Activity [21]: 15

CCCN1N=C2/C(=C/c3ccc(OC)cc3)CSCC2C1c1ccc(OC)cc1 (stereo unspecified)
inhibition in vivo at 300 mg/kg [22]: < 20%
inhibition in vivo at 150 mg/kg [16]: 41%
Activity [23]: 12

OCCN1N=C2/C(=C/c3ccccc3)CSCC2C1c1ccccc1 (stereo unspecified)
Activity [24]: 4
inhibition in vivo at 150 mg/kg [25]: 21%

CCCn1nc(-c2ccc(OC)cc2)c2c1/C(=C/c1ccc(OC)cc1)CSC2
Activity [26]: 15
inhibition in vivo at 150 mg/kg [27]: 31%

Cc1ccc(/C=C2\CS(=O)(=O)CC3C2=NN(CC(F)(F)F)C3c2ccc(C)cc2)cc1 (stereo unspecified)
inhibition in vivo at 300 mg/kg [22]: < 20%
inhibition in vivo at 150 mg/kg [16]: 41%
Activity [28]: 14

O=S1(=O)C/C(=C\c2ccc(Cl)cc2)C2=NN(c3ccccc3)C(c3ccc(Cl)cc3)C2C1 (stereo unspecified)
Activity [29]: 0

CC(=O)N1N=C2/C(=C/c3cccc(C(F)(F)F)c3)CS(=O)(=O)CC2C1c1cccc(C(F)(F)F)c1 (stereo unspecified)
ED50 [30]: > 150 mg/kg
LD50 [8]: > 7200 mg/kg
inhibition in vivo at 75 mg/kg [31]: 0%
LD50 [4]: > 3200 mg/kg
ED50 [10]: > 600 mg/kg
ED50 [32]: > 200 mg/kg
selectivity ratio [6]: 24
inhibition in vivo at 150 mg/kg [16]: 41%
LD50 [33]: > 4000 mg/kg
inhibition in vivo at 300 mg/kg [34]: 21%
inhibition in vivo at 150 mg/kg [35]: 7%
inhibition in vivo at 75 mg/kg [36]: 22%
inhibition in vivo at 150 mg/kg [37]: 31%
Activity [38]: 6
ED50 [13]: 112 mg/kg

C(=C1/CSCC2C1=NNC2c1ccccc1)/c1ccccc1 (stereo unspecified)
inhibition in vivo at 150 mg/kg [16]: 41%
Activity [39]: 23

CCCN1N=C2/C(=C/c3ccc(Cl)cc3)CS(=O)(=O)CC2C1c1ccc(Cl)cc1 (stereo unspecified)
inhibition in vivo at 150 mg/kg [16]: 41%
Activity [40]: 24
